Measured values as given in the EternaBench riboswitch data.

Tested on: MS2 coat protein
Test: apparent Kd, MS2 coat protein; higher = weaker binding; RNA-MaP array; FMN 200 µM where present
Summary of the method: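 Binding was read on Illumina sequencing-chip clusters where stalled E. coli RNA polymerase had transcribed each design. A titration of SNAP-549-labelled MS2 coat protein began at 0.7 or 1.5 nM and doubled to 3 µM, once without ligand and once with constant ligand, in 100 mM Tris-HCl pH 7.5, 80 mM KCl, 4 mM MgCl2, BSA, DTT, yeast tRNA and Tween-20. The apparent Kd is the median of filtered per-cluster binding-curve fits, based on green signal normalised to red-channel RNA signal and control-cluster median Fmax.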

[1] = designed as: OFF switch for flavin mononucleotide, no ligand
[2] = ligand present: flavin mononucleotide, designed as: OFF switch for flavin mononucleotide
[3] = designed as: ON switch for flavin mononucleotide, no ligand
[4] = ligand present: flavin mononucleotide, designed as: ON switch for flavin mononucleotide

Row | Sequence | apparent Kd [1] [nM] | apparent Kd [2] [nM] | apparent Kd [3] [nM] | apparent Kd [4] [nM]
1 | GUAGAGUAAGGAUAUGUAGAAUAGGAUAGAAUGGUUAGAAUACAGAAGGUACAUGAGGAUCACCCAUGUAAUGU | 17.7 | 19.6 | – | –
2 | GUAGCAACAUGAGGAUCACCCAUGUAGGAUAUCGCUAUUGUAAUCAUGAAACAUGAUUACAAUAGCGAGAAGGACAUUGGCUAC | 7.06 | 10.8 | – | –
3 | GUAGCAAUCGGAGGAUAUUCAUGAAACAUGAGGAUCACCCAUGUUAAUUUGGGAGAAGGCCGAUUGCUACAAGAGCGAAAGCUC | – | – | 8.14 | 5.35
4 | GUAGCAUAAUCAGGAUAUUCAGCGAAUAGAUAGACAUGAGGAUCACCCAUGUGGCGAAAGCCUCGGGAGAAGGGAUAAUGCUAC | – | – | 168 | 54
5 | GUAGCAUACCAAGGAUAUUCAGGGCUUGGAUAGACAUGAGGAUCACCCAUGUGGCGAAAGUCAAGGGAGAAGGUGGUAUGCUAC | – | – | 17.6 | 13.4
6 | GUAGCAUACCAAGGAUAUUUAGGGCUUUGAUAGACAUGAGGAUCACCCAUGUGGCGUUAGUCACGGGAGAAGGUGGUAUGCUAC | – | – | 383 | 81.9
7 | GUAGCAUACCGAGGAUAUUCAGGGCGUGGAUAUACAUGAGGAUCACCCAUGUGGCGGAAGCCUAGGGAGAAGGCGGGAUGCUAC | – | – | 22.3 | 15.5
8 | GUAGCAUACCGAGGAUAUUCAGGGCGUGGGUAAACAUGAGGAUCACCCAUGUGGCGAAAGCCUAGGGAGAAGGCGGAAUGCUAC | – | – | 151 | 130
9 | GUAGCAUACCGAGGAUAUUCAUACCGGAAACGGACAUGAGGAUCACCCAUGUGGCGAAAGCCUUGGGAGAAGGCGGUAUGCUAC | – | – | 638 | 22.8
10 | GUAGCAUACCGAGGAUAUUCAUACCGGAAACGGACAUGAGGAUCACCCAUGUUGCGAAAGCAUUGGGAGAAGGCGGAAUGCUAC | – | – | 919 | 55.8
11 | GUAGCAUACCGAGGAUAUUCAUAUAAUACAUGAGGAUCACCCAUGUUAUAUAGGCGAAAGCCUUGGGAGAAGGCGGAAUGCUAC | – | – | – | 10.8
12 | GUAGCAUACCGAGGAUAUUCAUCCGGAAACGGACAUGAGGAUCACCCAUGUGCAGAAAACUGCUGGGAGAAGGCGGAAUGCUAC | – | – | 89.7 | 16.9
13 | GUAGCAUACCGAGGAUAUUCUGGGCUUAAAUAAACAUGAGGAUCACCCAUGUGGCGAAAGCCUAGGGAGAAGGCGGAAUGCUAC | – | – | 13.7 | 13
14 | GUAGCAUACGGAGGAUAUUCAUACCGGAAACGGACAUGAGGAUCACCCAUGUGGCGAAAGCCUUGGGAGAAGGCCGUAUGCUAC | – | – | 671 | 21.9
15 | GUAGCAUAGACAGGAUAUUCAUAUAAUAAAUAAACAUGAGGAUCACCCAUGUGGCGAAAGCCUUGGGAGAAGGGUCAAUGCUAC | – | – | 1070 | 82.1
16 | GUAGCUACAUGAGGAUCACCCAUGUAGGAUAUCGCUAUUGUAAUCAUGUUACAUGAUUACAAUAGCGAGAAGGACGUGAGCUAC | 8.39 | 8.7 | – | –
17 | GUAGCUAUCGGAGGAUAUUCAUACCGAAAACGGACAUGAGGAUCACCCAUGUGGCGAAAGUCUUGGGAGAAGGCCGAUAGCUAC | – | – | 39.2 | 7.62
18 | GUAGCUAUCGGAGGAUAUUCAUGAUACAUGAGGAUCACCCAUGUUAAAAUGGGAGAAGGCCGAUAGCUACAAGAGCGAAAGCUC | – | – | 41.1 | 8.01
19 | GUAGCUAUCGGAGGAUAUUUAUACCGGAAACGGACAUGAGGAUCACCCAUGUGGCGAAAGCCUUGGGAGAAGGCCGAUAGCUAC | – | – | 29.7 | 4.23
20 | GUAGUGCUCAUAGGAUAUCGGGAACGACUUAGACAGGUCGUACAUGAGGAUCACCCAUGUAAAGUCGAGAAGGGUGAUCACGCC | – | – | 592 | 160
21 | GUAGUGUGAGGAUAUGAUUAAUAGACGGGAUUGCGACUGCAUCAGAAGGCACAUGAGGAUCACCCAUGUAUGAA | 18.8 | 51.9 | – | –
22 | GUAUACGAUGAGGAUAUAUGAUAUCAAAGCAUCAUAGAAGGCAUCACAUGAGGAUCACCCAUGUGAUCUUCUAG | 15.7 | 52.6 | – | –
23 | GUAUAGAUUACAUGAGGAUCACCCAUGUCAGAACGGGUAAUCAGAAGGUAUUAUUAGAGAAAGGGUAAGGAUAUGAUUUUAUAU | – | – | 598 | 389
24 | GUAUCAUACCAAGGAUAUUUAGGACUUUGAUAGACAUGAGGAUCACCCAUGUGGCGUUAGUCACGGGAGAAGGUGGUAUGAUAC | – | – | 57.4 | 18.4
25 | GUAUGAGCGAUAGGAUAUACUGAGAUUGAAUGGGUAGAAGGAUCACUUGUGUGGAAGACAUGAGGAUCACCCAUGUCACGGGCC | – | – | 52.3 | 157
26 | GUAUGAUUAAGAGGAUAUAUACAACAUGAGGAUCACCCAUGUACCCGUGUAGUAGAAGGUUUGUUUUUAUAUAAUAAUAUAAUU | – | – | 26.6 | 19.1
27 | GUCACACACCGCUCCGUGUCUGACAUGAGGAUCACCCAUGUGAGAAGGUAGCGUCGCAGUGACGUUAAGGAUAUCACGUACAGA | 4.81 | 5.2 | – | –
28 | GUCAGCUCGUCAGGAUAUACAUGAGGAUCACCCAUGUGAUCAAUAGCAGCUUCGGCUGCAUUAAUGUAGAAGGGACGAGCUGAU | 267 | 69.2 | – | –

Row | Sequence | apparent Kd [1] [nM] | apparent Kd [2] [nM] | apparent Kd [3] [nM] | apparent Kd [4] [nM]
29 | GUCAGCUCGUCAGGAUAUACAUGAUAGAUCGAUUAAUUAAUUAAUUUAACAUGAGGAUCACCCAUGUAGAAGGGACGAGCUGAU | 109 | 84.2 | – | –
30 | GUCAGCUCGUGAGGAUAUACAAAACUGCUUCGGCAGUGUAUUAAGAUCACAUGAGGAUCACCCAUGUAGAAGGCACGAGCUGAU | 8.71 | 82.3 | – | –
31 | GUCAGCUCGUGAGGAUAUACAACACUGCUUCGGCAGUGUAUUAAGAUCACAUGAGGAUCACCCAUGUAGAAGGCACGAGCGGAU | 14.4 | 244 | – | –
32 | GUCAGCUCGUGAGGAUAUACAACACUGCUUCGGCAGUGUAUUAAGUUCACAUGAGGAUCACCCAUGUAGAAGGCACGAGCUGAU | 5.56 | 6.8 | – | –
33 | GUCAGCUCGUGAGGAUAUACAUGUGCUGGAUACAGCAUUAAAUAAUUCACAUGAGGAUCACCCAUGUAGAAGGCACGAGCUGAU | 17.9 | 42.9 | – | –
34 | GUCAUGUAAGGAUAUCUUACAUGUGACUUCGGUCACUGUCAAGAGAAGGUACAUGAGGAUCACCCAUGUUCGAC | 17.2 | 21.8 | – | –
35 | GUCAUGUAAGGAUAUCUUACAUGUGACUUCGGUCACUGUCGAGAGAAGGUACAUGAGGAUCACCCAUGUUCGAC | 17.3 | 24 | – | –
36 | GUCCAACAUGAGGAUCACCCAUGUGAGGAUAUGCGAAUUUCAUCAAAAGAUGAAAUUUGCAGAAGGCACAGGAC | 20.2 | 32.8 | – | –
37 | GUCCACAUGAGGAUCACCCAUGUGAGAAGGUUGGUUUUGUUGAGGUAGUGGUUUGCCUUGGUGGUAGAGGAUAUUGAUGGGUUA | 7.7 | 7.33 | – | –
38 | GUCCUCUCUGAGGAUAUUAUCUGGUCCGAUUGAUAAGAAGGCAGUACAUGAGGAUCACCCAUGUGGGUCGUCUG | 53.5 | 77.7 | – | –
39 | GUCGAGUGAGGAUAUGGUGAGUAGUGCCAGAGCGCUGCUCACCAGAAGGCACAUGAGGAUCACCCAUGUAUGUC | 12.9 | 20.8 | – | –
40 | GUCGAGUGAGGAUAUGGUGAGUAGUGCCUGAGCGCUGCUCACCAGAAGGCACAUGAGGAUCACCCAUGUAUGAC | 18.2 | 23.9 | – | –
41 | GUCGAUGUAGGAUAUUUCCACCCGCACAUGAGGAUCACCCAUGUGACCUUUUUCCGCUGGAAAGAAGGACGCGACA | 19.8 | 28.4 | – | –
42 | GUCGGAAACGACAAAAGUAUGGAUCCAGAAGGCAUGUACAUGAGGAUCACCCAUGUCUAAAGAUAUGAGGAUAUGGAUCCAUAC | – | – | 6.71 | 5.18
43 | GUCGGAAACGACAAAAGUAUGGAUCCAGAAGGUAUGAAACAUGAGGAUCACCCAUGUCAAAGACAUGAGGAUAUGGAUCCAUAC | – | – | 32.4 | 9.54
44 | GUCGGGAUUACAUGAGGAUCACCCAUGUCAGAACGGGCAGUCAGAAGGUGCCAUUAGGGAGAGGGUAAGGAUAUGAUUUUUGGC | – | – | 11.3 | 9.92
45 | GUCGUGUGAGGAUAUGGAUAGACGCAGUGACAGUAAGCGACCUAGAAGGCACAUGAGGAUCACCCAUGUAUGUG | 45.5 | 84.1 | – | –
46 | GUCUCGUCAGGAUAUGACGCUACAUUUUCUUUUUAGAAGAGUCAGAAGGGACAUGAGGAUCACCCAUGUGAUUC | 430 | 596 | – | –
47 | GUCUUAUUACAGAAGGUGUUUUACAUGAGGAUCACCCAUGUUUUAUUGUUUAAAUUUGAUAUUUACAAGGAUAUGUACUAAUCU | – | – | 25.1 | 21
48 | GUCUUCCUAGGAUAUACAUGAGGAUCACCCAUGUACAGUUUCGUCUUGGGAUACUCGCGUAGAAGGAGGUGGUU | 33.2 | 37.3 | – | –
49 | GUCUUGUCAGGAUAUCUUACAUAACAAUCGUAGUUACAAUUGGAGAAGGGACAUGAGGAUCACCCAUGUUAGCC | 18.7 | 21 | – | –
50 | GUGAAACAUGAGGAUCACCCAUGUGAGGAUAUGUUUUAGUACUGCUGACAGUACAUCUAUAGAAGGCACAAAGG | 26.8 | 29.9 | – | –
51 | GUGACGAAUGUAGGAUAUGCUGAGGAUAACUCAGCAGAAGGACAUGAGGAUCACCCAUGUACUAAUAGUGAUAAUAAACGUCAC | 14.8 | 82.5 | – | –
52 | GUGACGAUGUAAGGAUAUGCUGAGGAAUACUCAGCAGAAGGUACAUGAGGAUCACCCAUGUAAAUAAUAAGAAAUAAACGUCAC | 16 | 24.9 | – | –
53 | GUGAGUAGUCAGGAUAUGCUGUACAAAAGUACAGCAGAAGGGAUUACAUGAGGAUCACCCAUGUUUACCUCAUG | 574 | 884 | – | –
54 | GUGCACACUCGAGGAUAUCGGAGAGUACUCCUUCGAGAAGGCGAUUCGUGCCGUGUUAUUCUGGACAUGAGGAUCACCCAUGUG | – | – | 125 | 39.9
55 | GUGCCUUGGGAGAAGGCCCAAUGCAAAGCAUAGGGAGGAUAUUCAUAUAAUAAAUAAACAUGAGGAUCACCCAUGUGGCACAAA | – | – | 479 | 33.3
